Screening data: PubChem, several laboratories
M18AAP inhibitor = PfM18AAP enzyme inhibition; inhibition, % at 7.35 µM; 1.2% of 290,000 active; AID 1822; recombinant PfM18AAP, H-Glu-NHMec fluorogenic cleavage;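 active = inhibition above the campaign mean inhibition over all tested compounds plus 3 SD, cut at about 28% in these data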;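 also: 0% = plate median of test compound wells and 100% = 2 mM ZnCl2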
ZTA counter = ZTA (EBV) inhibition in EBNA-1 counter-screen; 0.15% of 320,000 active; ZTA-DNA binding, fluorescence polarization; P03206; inhibition, % at 11 µM; in the data active = inhibition above about 33%
Target sequence (P03206 whole entry, looked up): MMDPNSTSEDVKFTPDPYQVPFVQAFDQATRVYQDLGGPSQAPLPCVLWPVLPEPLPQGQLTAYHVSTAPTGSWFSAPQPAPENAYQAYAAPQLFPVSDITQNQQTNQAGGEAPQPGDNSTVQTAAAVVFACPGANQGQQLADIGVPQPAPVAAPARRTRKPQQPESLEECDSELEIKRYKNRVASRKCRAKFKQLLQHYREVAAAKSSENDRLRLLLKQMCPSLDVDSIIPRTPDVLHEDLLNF
EBNA-1 inhibitor = blocks EBNA-1 binding to DNA | EBNA-1 DNA binding, fluorescence polarization | 0.34% of 300,000 active | inhibition, % at 14.8 µM; in the data active = inhibition above about 28%
HCV NS3 hel inh = inhibitors of Hepatitis C virus NS3 helicase; NS3 helicase DNA unwinding, Cy5 molecular beacon fluorescence; inhibition, % at 10.9 µM; 0.56% of 290,000 active; AID 1800;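 active = inhibition above the mean of all tested compounds plus 3 SD, set per campaign, cut at about 35% in these data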;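 also: 0% = DMSO wells and 100% = thioflavine S control wells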
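System: HCV NS3 helicase fragment; control set: DMSO and thioflavine S; technique: Cy5 fluorescence at 0 and 60 min, beacon hairpin quenching; reagent: beacon DNA duplex substrate plus ATP; replicates: singlicate; schedule: 1 h reaction at 25 °C, ATP-initiated; medium: MOPS buffer pH 6.5 with MgCl2, DTT, Tween20, BSA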
ALR inh = inhibitors of human sulfhydryl oxidase ALR; inhibition, % (test concentration not listed); P55789; 3.8% of 290,000 active; purified ALR, DTT oxidation, H2O2 HRP-luminol luminescence;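 active = mean replicate inhibition above about 79%, with every replicate also reaching it, limit read from the data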
Target sequence (P55789 whole entry, looked up): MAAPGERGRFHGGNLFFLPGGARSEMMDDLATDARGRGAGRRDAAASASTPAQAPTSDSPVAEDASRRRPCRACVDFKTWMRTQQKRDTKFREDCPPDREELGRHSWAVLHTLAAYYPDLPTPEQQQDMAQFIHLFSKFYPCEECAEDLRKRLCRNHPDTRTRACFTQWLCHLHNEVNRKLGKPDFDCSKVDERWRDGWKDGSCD
core dimer inh = HCV core protein dimerization inhibition | AID 1899 | 0.33% of 300,000 active | TR-FRET GST/Flag-core106 dimerization, 1536-well | inhibition, % at 5 µM;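 active = inhibition above the mean of all tested compounds plus 3 SD, set per screening campaign, cut at about 45% in these data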
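System: GST-tagged and Flag-tagged HCV core protein residues 1-106 / Input: core106 proteins, GST 13.5 nM and Flag 17 nM / Buffer or medium: KF-containing HEPES buffer, pH 7.45, DTT, CHAPS, BSA / Probe or stimulus: Eu-anti-GST and XL665-anti-Flag labelled anti-tag antibodies / Schedule: 4 h, 22.5 °C incubation / Technique: TR-FRET 671 and 617 nm emission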
NS3 hel confirm = confirmation of Hepatitis C virus NS3 helicase inhibitors | shares compounds with HCV NS3 hel inh | NS3 helicase DNA unwinding, Cy5 molecular beacon fluorescence | inhibition, % at 10.9 µM | 31% of 1,600 active | AID 1943;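 active = inhibition above the mean of all tested compounds plus 3 SD, cutoff set per campaign, cut at about 36% in these data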
DNA FID counter = displaces DNA intercalator in HCV helicase counter-screen | shares compounds with HCV NS3 hel inh | DNA fluorescent intercalator displacement, fluorescence | inhibition, % at 7.9 µM | 4% of 1,600 active | AID 1945; in the data active = inhibition above about 37%;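 also: 0% = vehicle and 100% = reference compound; higher means more displacement of ethidium bromide from the DNA hairpin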
DNA FID DR = counter-screen for HCV NS3 helicase inhibitors: DNA intercalator displacement dose response; IC50, µM; AID 2172; 120 tested, under 10 active; fluorescent intercalator displacement from DNA, fluorescence; shares compounds with HCV NS3 hel inh; call rule not given here
The depositor's hits bear a star; · = no result given. Hits are enriched below; roughly 5.2% of the tested compounds scored in any of these assays.

SMILES | M18AAP inhibitor | ZTA counter | EBNA-1 inhibitor | HCV NS3 hel inh | ALR inh | core dimer inh | NS3 hel confirm | DNA FID counter | others
CCOC(=O)/C(C(C)=O)=C1\OC(=O)c2ccccc21 | -1 | 7 | -10 | 44* | -10 | -3 | -7 | 7
COc1ccc(N2CCN(C(=O)CN(c3ccccc3)S(=O)(=O)c3ccc(OC)cc3)CC2)cc1 | -14 | 2 | -10 | 40* | 53 | 8 | -15 | -26
Nc1nn(-c2ccccc2)c(N)c1N=Nc1cccc(F)c1 | 4 | -12 | 8 | -4 | 10 | -6 | · | ·
O=C(CCN1C(=O)/C(=C/c2cccs2)SC1=S)Nc1cccc(C(=O)O)c1 | 8 | -9 | -6 | 36* | 0 | -1 | 58* | 4
COC(=O)C1=C(O)/C(=C\c2ccc(CNS(=O)(=O)c3ccccc3)o2)N=C1C | 3 | -1 | 3 | 33 | -6 | -10 | · | ·
CCCn1c(C(C)Nc2nc(-c3ccc(Cl)c([N+](=O)[O-])c3)cs2)nc2cc(Cl)c(N3CCCCC3)cc21 (centres undefined) | 27 | 0 | 1 | 92* | -3 | 30 | -15 | 6
COc1ccc(CCNC(=O)COC(=O)/C=C/c2cc(OC)c(OC)c(OC)c2)cc1OC | -2 | 13 | -3 | 43* | 2 | -3 | -15 | -41
COc1ccc(C(=O)Nc2ccc(NC(=O)CSc3nnc(-c4ccncc4)n3C)cc2)cc1 | -1 | -17 | -6 | 36* | -5 | -8 | -3 | -7
CC1CC(C)CN(S(=O)(=O)c2ccc(NC(=O)CN3C(=O)NC(C)(c4ccccc4)C3=O)cc2)C1 (centres undefined) | 2 | -10 | -1 | -38 | -1 | 1 | · | ·
COC(=O)C1CN(S(=O)(=O)c2cc(OC)ccc2OC)CCS1 (centres undefined) | 0 | -9 | 6 | -2 | -5 | 16 | · | ·
Cc1ccc(C(=O)/C=C/c2ccc(-c3ccccc3[N+](=O)[O-])o2)cc1 | 9 | 14 | 2 | 37* | -19 | 6 | 39* | 17
O=C(NCCC1CCCCN1S(=O)(=O)c1ccc(F)cc1)C(=O)NCc1cccnc1 (centres undefined) | · | -11 | -6 | · | 0 | 4 | · | ·
CC(C)Cn1c(N)c(C(=O)COC(=O)CCc2nc3ccccc3s2)c(=O)n(C)c1=O | -6 | 9 | -2 | -2 | -5 | 3 | · | ·
CCOC(=O)c1oc2c(C)c(O)ccc2c(=O)c1-c1nncn1-c1ccccc1 | -6 | 3 | 2 | 2 | -7 | -5 | · | ·
O=C(NCc1n[nH]c(=S)n1-c1ccccc1)c1ccc(S(=O)(=O)N2CCCCC2)cc1 | 23 | -13 | -1 | -9 | 31 | -5 | · | ·
O=C(COc1coc(CN2CCc3ccccc3C2)cc1=O)Nc1cccc([N+](=O)[O-])c1 | · | 9 | 2 | · | 2 | 18 | · | ·
Cc1ccc2nc(-c3ccccc3)cc(C(=O)NCC(c3ccco3)N(C)C)c2c1 (centres undefined) | · | -4 | 0 | · | 17 | 0 | · | ·
Cc1ccc(S(=O)(=O)N(C(=O)c2ccco2)c2cc3sc(=O)oc3c3ccccc23)cc1 | -18 | 8 | 1 | 40* | -48 | -8 | -8 | -3
CCCOc1cccc(C2/C(=C(\O)c3ccc4c(c3)OCCO4)C(=O)C(=O)N2CCCn2ccnc2)c1 (centres undefined) | 7 | -17 | 0 | 41* | 6 | -10 | -20 | -33
Cc1cc(C)nc(N/N=C/C2=C(N3CCOCC3)C(=C\c3ccc(Cl)cc3)/CC2)n1 | 23 | 8 | 1 | 36* | 98* | 17 | -6 | -10
CC(C)c1ccc(NC(=O)c2ccccc2NC(=O)C2CCCCC2C(=O)O)cc1 (centres undefined) | -3 | · | · | 45* | 3 | · | 48* | -52
CCOC(=O)c1ccc(NC(=O)c2cc(C)nn2-c2ccccc2)cc1 | -3 | 1 | 2 | 46* | · | 4 | -12 | -32
COc1ccc(NC(=O)c2c[nH]n3c(=O)cc(C4CCN(C(=O)OC(C)(C)C)CC4)nc23)cc1Cl | 3 | -6 | 0 | 36* | 13 | 22 | 52* | -28
O=C(NNC(=S)NC1CCCCC1)c1sc2ccccc2c1Cl | -5 | 4 | 12 | 48* | 28 | 11 | 46* | -18
COc1ccccc1OCC(O)CNCc1ccc2c(c1)OCO2 (centres undefined) | -1 | 3 | -3 | -4 | 6 | 0 | · | ·
SMILES | M18AAP inhibitor | ZTA counter | EBNA-1 inhibitor | HCV NS3 hel inh | ALR inh | core dimer inh | NS3 hel confirm | DNA FID counter | others
COc1ccccc1CNC(=O)COc1ccccc1C | 2 | · | · | 5 | 5 | · | · | ·
CCN(CC)CCN1C(=O)C2C(C(=O)Nc3cc(C)cc(C)c3)C3C=CC2(O3)C1C(=O)NC1CCCCC1 (centres undefined) | 1 | 17 | -7 | -2 | 4 | 2 | · | ·
O=C(CSc1ccc(-c2ccco2)nn1)c1cccc([N+](=O)[O-])c1 | 11 | -9 | 10 | 38* | 51 | 65* | -9 | 16
Cc1cc(NC(=O)CSc2cn(C)c3ccccc23)no1 | 9 | 21 | 6 | 1 | -29 | -8 | · | ·
O=C(CCl)Nc1nc(-c2ccco2)c(-c2ccco2)s1 | 36* | 16 | -7 | 61* | -24 | 9 | 63* | 36 | DNA FID DR=>79
COc1ccc(C2/C(=C(\O)c3ccc4c(c3)OCCO4)C(=O)C(=O)N2c2nc(C)c(C(C)=O)s2)cc1 (centres undefined) | 8 | -7 | -8 | 38* | 7 | 0 | 64* | -11 | DNA FID DR=>79
COC(=O)Nc1ccc([N+](=O)[O-])cc1OC | 3 | 5 | -12 | 0 | · | -7 | · | ·
CCOC(=O)C1=NN(C(=O)c2ccccc2)C(O)(c2ccc(C)cc2)C1 (centres undefined) | 1 | 0 | 5 | 44* | 11 | -3 | -9 | -8
S=C(c1ccc(Cl)cc1)N1CCN(Cc2ccccc2)CC1 | -10 | -22 | -11 | 0 | -1 | 0 | · | ·
Clc1cccc(CN2CCSCC2)c1 | -1 | 9 | 6 | -3 | -4 | 11 | · | ·
Cc1ccc(-n2c(COc3cccc(C)c3)n[nH]c2=S)cc1 | 8 | 8 | -9 | 4 | 35 | 8 | · | ·
CCCc1cc(=O)oc2cc(OCC(=O)NCC(O)c3ccccc3)ccc12 (centres undefined) | 1 | -2 | -9 | 16 | -10 | -7 | · | ·
Cc1cc(-c2n[nH]c(=S)n2Cc2ccco2)nn1C | 14 | 10 | 5 | -4 | 6 | -8 | · | ·
O=[N+]([O-])c1cc(Cc2ccccc2)cc(C=Nc2ccc(N3CCOCC3)cc2)c1O | 14 | 77* | 40* | 50* | 97* | -7 | 55* | 23 | DNA FID DR=>79
CC(=O)Nc1ccc(C(=O)OCC(=O)Nc2c(C)n(C)n(-c3ccccc3)c2=O)cc1 | · | · | · | · | 3 | · | · | ·
COc1ccc(-n2c(Cc3cccn3C)nnc2SCC(=O)Nc2ccc3c(c2)OCO3)cc1 | 9 | -9 | -2 | 45* | 25 | -1 | -15 | -28
Cn1c(SCc2n[nH]c(=S)n2-c2ccccc2)nnc1-c1ccccc1 | 30* | -4 | 0 | 47* | 37 | -9 | -5 | -3
